Rows were chosen to be rich in hits. Some 1.5% of all compounds tested hit in one or more screens of this group.
RanGTP-Imp inh – disruptors of Ran-importin-beta complex formation – biochemical, FRET, CFP-Ran, YFP-importin-beta, homogeneous, primary screen | inhibition, % (no concentration beside the values) | AID 2216 | 300,000 compounds, 1.1% hits | cell-free CFP-Ran/YFP-importin-beta FRET ratio;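 active means more than half of the replicate wells show a fall in the fluorescence ratio signal beyond about 16%, limit read from the data, passing the limit was not always enough; inconclusive means exactly half of the replicate wells pass the set limit; inactive means fewer than half of replicates pass the limit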;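 further: 0% = DMSO wells and 100% = Ran loaded with GDP instead of GTP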
Hck Nef HTS – human Hck-Nef kinase inhibition; P08631; Recombinant Hck-YEEI plus Nef, Z-Lyte FRET kinase assay; inhibition, % at 20 µM; 220,000 compounds, 0.68% hits; AID 463187;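 active means Hck-Nef kinase inhibition above about 50%, limit read from the data; inactive means inhibition below that limit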;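 further: 0% = DMSO with Hck plus Nef and 100% = Hck alone without Nef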
Target sequence (P08631 whole entry, looked up): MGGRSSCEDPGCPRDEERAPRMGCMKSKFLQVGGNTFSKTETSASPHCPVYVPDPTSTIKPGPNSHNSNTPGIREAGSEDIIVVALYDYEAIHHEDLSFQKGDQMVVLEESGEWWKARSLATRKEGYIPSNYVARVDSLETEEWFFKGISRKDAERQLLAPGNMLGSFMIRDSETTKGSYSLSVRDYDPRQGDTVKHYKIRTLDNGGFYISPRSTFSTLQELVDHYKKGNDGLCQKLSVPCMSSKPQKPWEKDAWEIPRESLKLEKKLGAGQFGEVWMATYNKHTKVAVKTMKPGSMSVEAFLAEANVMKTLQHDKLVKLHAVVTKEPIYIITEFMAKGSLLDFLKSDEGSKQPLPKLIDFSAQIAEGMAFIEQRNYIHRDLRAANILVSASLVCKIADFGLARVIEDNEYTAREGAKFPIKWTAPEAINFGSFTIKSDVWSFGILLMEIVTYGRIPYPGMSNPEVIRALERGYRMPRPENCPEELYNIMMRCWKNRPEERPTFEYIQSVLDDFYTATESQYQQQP
Runt-SMMHC FRET – blocks binding of human RUNX1 Runt domain to CBFb-SMMHC; Q01196+Q13951; Cerulean-Runt/Venus-CBFb-SMMHC FRET ratio 530/480, 1 h; inhibition, % at 20 µM; 220,000 compounds, 0.74% hits; AID 1434;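 active means mean inhibition across duplicate retests at 20 µM reaching about 50%, limit read from the data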;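 further: 0% = DMSO wells and 100% = wells with excess untagged CBFb-SMMHC; inhibitors lower the FRET ratio by blocking Runt binding to CBFb-SMMHC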
Runt-CBFb FRET – inhibitors of human RUNX1 Runt domain binding to CBFb; Q01196+Q13951; Cerulean-Runt/Venus-CBFb FRET ratio 530/480, 1 h; inhibition, % at 20 µM; 220,000 compounds, 0.46% hits;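 active means inhibition over about 50% at 20 µM in the single-dose screen, limit read from the data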;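 further: 0% = DMSO wells and 100% = excess unlabeled CBFb competitor control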
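Doses: 20 µM compound in 1% DMSO | Material: Cerulean-labeled Runt domain protein | Amount: Each fluorescent fusion protein 100 nM | Schedule: Two 1 h room-temperature incubations shielded from light | Measured by: FRET fluorescence | Evaluation: Loss of energy transfer signal | Controls: Unlabeled CBFb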
CaV13 FRET inh – Disruptors of the CACNA1D IQ motif to Ca2+-dependent inactivation inhibitor domain association, primary screening, Förster resonance energy transfer in intact living …. HEK cells, CFP/YFP FRET ICDI-IQ, plate reader, 10 min; percent FRET-ratio fall versus neutral wells. inhibition, % at 12.3 µM. 340,000 compounds, 0.098% hits. AID 743397;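 active means mean replicate inhibition of at least 30% and at least 1% of replicates passing that level; inconclusive means only one of the two criteria is met; inactive means neither criterion is met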;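 further: 0% = median of the neutral control wells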
YIC counter – counter-screen YIC FRET for RanGTP-importin-beta inhibitors | shares compounds with RanGTP-Imp inh | Purified YIC probe, intramolecular FRET ratio YFP/CFP | IC50, µM | 1,000 compounds, 40% hits | AID 435026;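 active means fitted half-maximal inhibitory concentration no more than tenfold above the top dose tested; inconclusive means flat fit with 30 to 70% activity, or poor fit; inactive means half-maximal concentration beyond tenfold above the top dose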
An asterisk follows results filed as active; u = inconclusive; x = no result shown.

SMILES | RanGTP-Imp inh | Hck Nef HTS | Runt-SMMHC FRET | Runt-CBFb FRET | CaV13 FRET inh | YIC counter
CCS(=O)(=O)c1nc(S(=O)(=O)c2ccc(C)cc2)c(NCc2ccccn2)s1 | 16* | -1 | -4 | 8 | -1 | >50
COC(=O)Cn1c(O)c(N=NC(=O)CNC(=O)c2ccncc2)c2ccccc21 | -2 | x | x | x | -4 | x
Cc1ccc(/C=C/C(=O)Nc2cccc3ncccc23)o1 | 17* | 0 | 66 | 9 | -9 | >50
O=C(Nc1nc(-c2cccnc2)cs1)c1ccc([N+](=O)[O-])cc1 | 0 | 20 | -4 | -2 | -2 | x
O=C(NNC(=S)NC(=O)c1ccccc1[N+](=O)[O-])c1ccccc1O | 19* | 23 | 1 | 4 | -3 | >50
COc1ccc2cc(CCN3C(=O)c4ccccc4C3=O)c(=O)[nH]c2c1 | 20* | -4 | -1 | -1 | -6 | >50
CCCCc1cc(=O)oc2c(C)c(OCC(=O)NCc3ccccn3)ccc12 | 31* | x | x | x | -7 | >50
CCS(=O)(=O)c1ccc(S(=O)(=O)CC)s1 | 36* | 1 | 0 | -1 | -6 | >50
CCOC(=O)c1c(-c2ccsc2)csc1N | 0 | 6 | -3 | 7 | x | x
CSc1nc(-c2ccc(N(C)C)cc2)c(C#N)c(=O)n1C | 17* | -45 | 85* | 48 | -7 | 9.4*
O=C(Nc1cccc(-c2nc3ccccc3s2)c1)c1cccs1 | 25* | 2 | 4 | 0 | -4 | >50
COc1cccc(CNS(=O)(=O)c2ccc3c(c2)N(C(C)=O)CCO3)c1 | -4 | x | x | x | -14 | x
CN(C)CCCN(C(=O)c1ccc(Br)s1)c1nc2cc3c(cc2s1)OCCO3 | 22* | x | x | x | -6 | >50
CNS(=O)(=O)c1ccc(CNC[C@H]2O[C@@H](n3cnc(C(N)=O)n3)[C@H](O)[C@@H]2O)cc1 | x | x | x | x | -10 | x
CCC(=O)Nc1cccc(NC(=S)NC(=O)c2cccs2)c1 | 25* | 3 | 8 | 0 | -5 | >50
Cc1ccc(C(=O)NNC2CC(=O)N(c3ccc4c(c3)OCCO4)C2=O)cc1 (centres undefined) | 18* | -19 | 4 | x | -5 | >50
CCOC(=O)C1CCN(C(=O)Nc2ccc3c(c2)nc(C)n3C)CC1 | 0 | 6 | 1 | 4 | -9 | x
Cc1cc(C)c(S(=O)(=O)N(C)CC(N)=O)c(C)c1 | 17* | 0 | -6 | -2 | -5 | >50
CN(Cc1ccccc1)C(=O)c1cccc(NC(=O)Cc2ccc(NC(=O)C3CCN(C(=O)C4CCC4)CC3)cc2)c1 | x | x | x | x | -10 | x
COc1ccc(NC(=O)CN2C(=O)NC(C)(C3CC3)C2=O)c(OC)c1 (centres undefined) | x | x | x | x | -6 | x
N#CC1=C(N)Oc2cc3c(cc2C1c1ccc(Cl)cc1)OCO3 (centres undefined) | 29* | 5 | 3 | 0 | -10 | >50
O=C(C1CCCCC1)N1CC(=O)N2CCc3ccccc3C2C1 (centres undefined) | 21* | -1 | 3 | 0 | x | >50
O=C(Cn1nnc(-c2ccncc2)n1)NCCc1ccccc1 | 18* | 1 | -4 | 0 | -7 | >50
CCOC(=O)C1(CCc2ccccc2)CCN(Cc2ccc(C(=O)OC)cc2)CC1 | 6 | x | x | x | -20 | x
CC(=O)Oc1cc2oc(=O)cc(C)c2cc1OC(C)=O | 30* | 68* | 42 | 81* | -4 | 45*
SMILES | RanGTP-Imp inh | Hck Nef HTS | Runt-SMMHC FRET | Runt-CBFb FRET | CaV13 FRET inh | YIC counter
C=CCOc1c(Br)cc(CNc2ccc(NC(=O)C(C)C)c(OC)c2)cc1OC | 27* | -1 | -37 | -14 | -3 | >50
COc1cc(S(=O)(=O)NCCCN2CCOCC2)ccc1Cl | 17* | -2 | 3 | 1 | -5 | >50
CCCSc1ccc(-c2nn(-c3ccccc3)cc2/C=C(/C#N)C(=O)NCCCOC)cc1 | 4 | 6 | -16 | -14 | -3 | x
CCC(C(=O)OCC(=O)N(CC)c1c(N)n(Cc2ccccc2)c(=O)[nH]c1=O)c1ccccc1 (centres undefined) | x | x | x | x | -7 | x
COc1ccc(/C=C2\SC(=S)N(CC(=O)OCC(=O)Nc3ccc(C)cc3Cl)C2=O)cc1 | 18* | 9 | -31 | -12 | -2 | >50
O=C(O)c1cccc(Nc2c3ccccc3nc3ccccc23)c1 | 20* | x | x | x | -2 | >50
NCCCCCc1cn(CC(=O)NCCCCCCCCCCC(=O)N2CCNCC2)nn1 | x | x | x | x | -5 | x
COc1ccc(Nc2cc(C)nc(N3CCN(C(=O)c4ccc5c(c4)OCO5)CC3)n2)cc1 | -2 | x | x | x | -6 | x
C=CCn1c(SCC(=O)Nc2ccc(F)cc2)nc2ccccc2c1=O | -1 | x | x | x | -5 | x
CCCCn1c(N)c(N(CC)C(=O)CCNC(=O)NC23CC4CC(CC(C4)C2)C3)c(=O)[nH]c1=O | 1 | x | x | x | -5 | x
COc1ccc(N=Cc2cc(Cc3ccccc3Cl)cc([N+](=O)[O-])c2O)cc1OC | 16* | 25 | -15 | -6 | x | >50
Cc1ccc(NC(=O)Cn2c(=S)[nH]c3ccccc32)cc1 | 3 | -7 | 2 | 2 | -7 | x
O=C(Cn1nnc(-c2cccs2)n1)NCCc1ccccc1 | 10 | -6 | -4 | 0 | -2 | x
COCCNC(=O)C1(C)Cc2c(-c3ccc4c(c3)OCO4)ccnc2O1 (centres undefined) | x | x | x | x | -4 | x
CCCSc1nnc(-c2c[nH]c3ccccc23)n1CC | 17* | 3 | 4 | 1 | -7 | >50
COc1ccc(CCNC(=O)c2cc3c(=O)n4cccc(C)c4nc3n(CCCN3CCOCC3)c2=N)cc1 | 39* | x | x | x | -9 | 4.4*
CCCn1nc(NC(=O)CC(C)C)c2cc3cccc(C)c3nc21 | 20* | x | x | x | -7 | 32*
Cc1nc([N+](=O)[O-])c(Br)n1Cc1ccccc1 | 5 | 6 | -5 | 2 | -4 | x
CCCN(CCO)Cc1cccc(Br)c1 | 20* | -9 | -4 | -1 | -5 | >50
Cc1c(Br)c(=O)oc2c(Br)c(O)c(O)cc12 | 26* | -28 | 76* | 55* | -3 | 11*
CCOC(=O)C1=C(C)NC2=C(C(=O)C(C(=O)OCC)C(c3cccc(OC)c3)C2)C1c1ccccn1 (centres undefined) | 26* | 30 | 89* | 35 | x | 21*
COc1ccccc1C(=O)NCC[N+](C)(C)C | x | x | x | x | -6 | x
Cc1ccc(Nc2nc(N)nc(CC#N)n2)cc1 | 25* | 0 | 4 | 2 | -7 | >50
Cc1cc(Br)ccc1NC(=O)CN(C)C(=O)C1CSC2(C)CCC(=O)N12 (centres undefined) | x | x | x | x | -5 | x

Source: PubChem BioAssay
